Experimental data taken from ChEMBL document CHEMBL3352447, “Structural development studies of PPARs ligands based on tyrosine scaffold” (Eur J Med Chem, 2015).
Activity calls are given as the source filed them. The rule behind the calls is not given here.

Experiments:
Format in all cases: cell-based
[1] = target: T1, Peroxisome proliferator-activated receptor gamma (Homo sapiens, UniProt P37231); assay: Agonist activity at human GAL4-PPARgamma ligand binding domain expressed in human HepG2 cells by luciferase reporter gene assay
T1 sequence (P37231 whole entry): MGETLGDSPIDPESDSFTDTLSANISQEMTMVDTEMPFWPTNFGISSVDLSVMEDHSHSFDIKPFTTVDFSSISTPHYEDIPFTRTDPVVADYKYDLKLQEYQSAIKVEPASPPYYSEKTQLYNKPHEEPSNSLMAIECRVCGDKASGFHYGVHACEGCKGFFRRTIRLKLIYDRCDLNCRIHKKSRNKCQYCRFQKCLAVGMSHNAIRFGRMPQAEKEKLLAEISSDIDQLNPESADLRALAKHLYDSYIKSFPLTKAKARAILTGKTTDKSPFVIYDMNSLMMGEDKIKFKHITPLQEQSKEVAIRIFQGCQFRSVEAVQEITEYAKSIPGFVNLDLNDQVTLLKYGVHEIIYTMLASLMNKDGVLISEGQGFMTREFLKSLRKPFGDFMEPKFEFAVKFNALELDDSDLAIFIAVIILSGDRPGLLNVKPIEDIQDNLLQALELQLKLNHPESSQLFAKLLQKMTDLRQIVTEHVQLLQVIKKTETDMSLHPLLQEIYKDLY
In short: (§1)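 HepG2 cells grown in MEM with 10% heat-inactivated FBS, penicillin/streptomycin, 37 °C, 5% CO2. 10^5 cells/well seeded, transfected after 24 h by calcium phosphate with Gal4-PPAR LBD expression plasmid (30 ng), pGal5TKpGL3 luciferase reporter (100 ng) and pCMVbgal (250 ng). Ligand added 4 h post-transfection for 20 h, in triplicate. Luciferase read in cell extracts, with β-galactosidase measured using ONPG.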

[2] = target: T2, Peroxisome proliferator-activated receptor alpha (Homo sapiens) (UniProt Q07869); assay: Agonist activity at human GAL4-PPARalpha ligand binding domain expressed in human HepG2 cells assessed as maximum fold induction by luciferase reporter gene assay relative to Wy-14643; in short: as §1
T2 sequence (whole entry): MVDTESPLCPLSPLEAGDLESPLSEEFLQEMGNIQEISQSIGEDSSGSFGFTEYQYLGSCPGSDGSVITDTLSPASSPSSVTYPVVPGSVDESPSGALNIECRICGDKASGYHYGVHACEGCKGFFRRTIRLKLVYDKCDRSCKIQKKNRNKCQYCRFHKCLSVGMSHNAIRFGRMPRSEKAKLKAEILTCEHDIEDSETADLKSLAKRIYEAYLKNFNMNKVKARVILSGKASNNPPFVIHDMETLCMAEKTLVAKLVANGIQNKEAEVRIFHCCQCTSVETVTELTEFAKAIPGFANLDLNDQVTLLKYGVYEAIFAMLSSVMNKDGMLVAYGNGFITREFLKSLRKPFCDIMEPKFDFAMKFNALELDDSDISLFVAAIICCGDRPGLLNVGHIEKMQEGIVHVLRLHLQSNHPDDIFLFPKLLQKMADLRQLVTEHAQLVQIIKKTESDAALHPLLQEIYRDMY

[3] = target: T3, Peroxisome proliferator-activated receptor delta (Homo sapiens, UniProt Q03181); assay: Agonist activity at human GAL4-PPARdelta ligand binding domain expressed in human HepG2 cells by luciferase reporter gene assay
T3 sequence (Q03181 whole entry): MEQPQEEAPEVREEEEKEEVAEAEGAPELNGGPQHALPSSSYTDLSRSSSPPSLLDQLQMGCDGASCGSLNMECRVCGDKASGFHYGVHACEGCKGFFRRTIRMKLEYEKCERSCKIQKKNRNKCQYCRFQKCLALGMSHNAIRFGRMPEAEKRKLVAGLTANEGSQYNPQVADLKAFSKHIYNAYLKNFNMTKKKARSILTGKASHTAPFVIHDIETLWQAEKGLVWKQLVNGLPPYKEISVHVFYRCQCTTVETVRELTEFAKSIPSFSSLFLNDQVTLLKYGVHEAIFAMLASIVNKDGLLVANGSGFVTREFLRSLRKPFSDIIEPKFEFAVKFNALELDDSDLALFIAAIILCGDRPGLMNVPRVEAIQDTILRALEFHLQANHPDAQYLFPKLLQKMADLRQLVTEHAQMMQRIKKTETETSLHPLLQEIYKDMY

[4] = target: T4, Peroxisome proliferator-activated receptor gamma (Homo sapiens) (UniProt P37231); assay: Agonist activity at human GAL4-PPARgamma ligand binding domain expressed in human HepG2 cells assessed as maximum fold induction by luciferase reporter gene assay relative to rosiglitazone; in short: as §1
T4 sequence (whole entry): T1 sequence (P37231 whole entry)

[5] = target: T5, Peroxisome proliferator-activated receptor alpha (Homo sapiens, UniProt Q07869); assay: Agonist activity at human GAL4-PPARalpha ligand binding domain expressed in human HepG2 cells by luciferase reporter gene assay; in short: as §1
T5 sequence (Q07869 whole entry): T2 sequence (whole entry)

Compound	EC50 ([1]; read-out: EC50) [µM]	Emax [2]	EC50 [3]	Emax [4]	EC50 [5]	EC50 ([1]; hepg2)
C/C(=C\C(=O)c1ccccc1)NC(Cc1ccc(OCCOc2ccc(/C=C/c3ccc(C)cc3)cc2)cc1)C(=O)O (stereo not given)	0.021	–	Not Active	77%	Not Active	–
C/C(=C\C(=O)c1ccccc1)NC(Cc1ccc(OCCCOc2ccc(/C=C/c3ccc(C(F)(F)F)cc3)cc2)cc1)C(=O)O (stereo not given)	0.032	–	Not Active	46%	Not Active	–
COc1ccc(/N=N/c2ccc(OCCCOc3ccc(CC(N/C(C)=C/C(=O)c4ccccc4)C(=O)O)cc3)cc2)cc1 (stereo not given)	–	–	Not Active	24%	Not Active	–
O=C(/C=C/c1ccccc1)NC(Cc1ccc(OCCOc2ccc(/C=C/c3ccccc3)cc2)cc1)C(=O)O (stereo not given)	0.64	–	Not Active	45%	Not Active	–
CCCc1c(OCCCOc2ccc(OCC(=O)O)cc2)ccc(C(C)=O)c1O	–	–	–	–	Not Active	Not Active
CN(CCOc1ccc(CC2SC(=O)NC2=O)cc1)c1ccccn1 (stereo not given) [ROSIGLITAZONE]	–	inactive	–	–	Not Active	–
C/C(=C\C(=O)c1ccccc1)NC(Cc1ccc(OCCCOc2ccc(/C=C/c3ccc(Cl)cc3)cc2)cc1)C(=O)O (stereo not given)	0.012	–	Not Active	56%	Not Active	–
C/C(=C\C(=O)c1ccccc1)NC(Cc1ccc(OCCCOc2ccc(/N=N/c3ccccc3)cc2)cc1)C(=O)O (stereo not given)	1.37	8%	Not Active	31%	–	–
C/C(=C\C(=O)c1ccccc1)NC(Cc1ccc(OCCOc2ccc(/C=C/c3ccc(Cl)cc3)cc2)cc1)C(=O)O (stereo not given)	0.026	–	Not Active	50%	Not Active	–
C/C(=C\C(=O)c1ccccc1)NC(Cc1ccc(OCCCOc2ccc(/N=N/c3ccc(Cl)cc3)cc2)cc1)C(=O)O (stereo not given)	0.047	–	Not Active	59%	Not Active	–
Cc1cccc(Nc2cc(Cl)nc(SCC(=O)O)n2)c1C [PIRINIXIC ACID]	–	–	–	inactive	–	Not Active
C/C(=C\C(=O)c1ccccc1)NC(Cc1ccc(OCCOc2ccc(/N=N/c3ccccc3)cc2)cc1)C(=O)O (stereo not given)	0.183	–	Not Active	54%	Not Active	–

The remaining lines, values ahead:

EC50 ([1]; read-out: EC50) [µM]	Emax [2]	EC50 [3]	Emax [4]	EC50 [5]	EC50 ([1]; hepg2)	Compound
0.047	9%	Not Active	65%	–	–	C/C(=C\C(=O)c1ccccc1)NC(Cc1ccc(OCCCOc2ccc(/C=C/c3ccccc3)cc2)cc1)C(=O)O (stereo not given)
0.084	–	Not Active	69%	Not Active	–	C/C(=C\C(=O)c1ccccc1)NC(Cc1ccc(OCCOc2ccc(/C=C/c3ccc(C(F)(F)F)cc3)cc2)cc1)C(=O)O (stereo not given)
0.029	–	Not Active	54%	Not Active	–	C/C(=C\C(=O)c1ccccc1)NC(Cc1ccc(OCCCOc2ccc(/N=N/c3ccc([N+](=O)[O-])cc3)cc2)cc1)C(=O)O (stereo not given)
0.039	–	Not Active	52%	Not Active	–	C/C(=C\C(=O)c1ccccc1)NC(Cc1ccc(OCCOc2ccc(/N=N/c3ccc(Cl)cc3)cc2)cc1)C(=O)O (stereo not given)
0.25	–	Not Active	61%	Not Active	–	CC(=O)/C=C(\C)NC(Cc1ccc(OCCOc2ccc(/C=C/c3ccccc3)cc2)cc1)C(=O)O (stereo not given)
0.012	20%	Not Active	75%	–	–	C/C(=C\C(=O)c1ccccc1)NC(Cc1ccc(OCCOc2ccc(/C=C/c3ccccc3)cc2)cc1)C(=O)O (stereo not given)
